Assay outcomes (PubChem BioAssay)
MDM2 E3 inh: Mdm2 E3 ligase (human) inhibition. cell-based MDM2 ubiquitination luciferase reporter, 2 h; 0 = plate control, 100 = twice control, blank-subtracted. signal enhancement, % at 5 µM. 0.11% of 210,000 active;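 active = signal enhancement of 30% or more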;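 also: luminescence tracks abundance of the self-degrading MDM2-luciferase fusion protein; higher signal means inhibition of MDM2 E3 ligase activity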
Target sequence (Q00987 whole entry, looked up, the tested form may be a part): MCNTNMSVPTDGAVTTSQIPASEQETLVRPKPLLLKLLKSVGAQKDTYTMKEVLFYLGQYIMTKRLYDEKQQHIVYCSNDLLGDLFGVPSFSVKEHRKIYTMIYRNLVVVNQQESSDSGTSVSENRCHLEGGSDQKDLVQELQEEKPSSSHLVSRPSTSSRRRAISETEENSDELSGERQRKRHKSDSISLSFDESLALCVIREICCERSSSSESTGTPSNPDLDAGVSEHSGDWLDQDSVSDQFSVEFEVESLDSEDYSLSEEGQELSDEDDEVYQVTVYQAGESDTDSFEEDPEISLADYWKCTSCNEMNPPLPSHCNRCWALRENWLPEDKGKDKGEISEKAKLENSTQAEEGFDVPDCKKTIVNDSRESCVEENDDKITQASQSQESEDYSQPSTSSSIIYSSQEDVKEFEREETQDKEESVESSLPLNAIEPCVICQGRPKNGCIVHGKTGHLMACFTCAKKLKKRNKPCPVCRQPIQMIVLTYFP
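Test system: mammalian cells stably expressing self-ubiquitinating, self-degrading MDM2 E3–luciferase fusion; Amount: 2000 cells in each well; Medium: DMEM; Schedule: 4 h settle plus 2 h compound, 37 °C; Technique: SteadyLite luciferase luminescence after 15 min room-temperature reagent incubation; Benchmarks: plate control and blank wells.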
Dynein cargo inh: blocks dynein driven cargo transport along microtubules. 0.47% of 220,000 active. 3617.4 mouse cells, GR-EGFP nuclear translocation imaging; test concentration mostly 20 µM; stimulated with dexamethasone, 1 µM; active compounds read low. z-score, hits read low;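 active = plate z-score of nuclear minus cytoplasmic receptor signal below a set negative limit, without overly bright fluorescence or cell loss, cut at about -3.5 in these data, passing the limit was not always enough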;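 also: z-score of nuclear minus cytoplasmic ring GR-EGFP intensity difference per well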
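Buffer or medium: tet-free medium with charcoal-stripped serum / Also added: dexamethasone agonist, 1.0 µM final, for 30 min / Timing: induction 48 h, compound 1 h, agonist 30 min / Measured by: high-content fluorescence imaging after fixation / Read-out: nuclear-to-cytoplasmic GR-EGFP distribution per well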
Mdm2 MdmX PPI: inhibitors of human Mdm2/MdmX interaction. O15151+Q00987. SaOS-2 split-luciferase Mdm2/MdmX complementation, luminescence. inhibition, % at 8 µM. 3% of 330,000 active. AID 485346;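 active = inhibition of at least 50% at 8 µM in the primary screen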
Beta2AR agonist: human beta-2 adrenergic receptor agonism by FAP; P07550; Am2.2-beta2AR cells, FAP receptor internalization, flow cytometry; response, % (concentration not given with the values); 0.43% of 340,000 active; AID 504454;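 active = response above a set limit, near 3 SD of response in nonfluorescent compounds, cut at about 42% in these data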
UPR XBP1 act: adaptive UPR (XBP1) activation. CHO-XBP1 luciferase reporter, IRE1-XBP1 UPR activation, luminescence; percent of tunicamycin response, DMSO as zero. activation, % at 20 µM. 0.33% of 330,000 active;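 active = versus positive control, 20 µM dose yields 30% or more activation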
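Assay system: IRE1-XBP1 luciferase reporter CHO line. Input: 1000 cells/well. Buffer or medium: F12 with 10% serum. Doses: 20 µM, 1% DMSO. Times: overnight seeding at 37 °C, 6 h compound treatment at 37 °C. Technique: Steady-Glo luciferase glow luminescence, 10 min after reagent addition.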
CHOP UPR activ: activators of apoptotic arm of unfolded protein response (CHOP); CHO-CHOP luciferase reporter, UPR activation, luminescence; percent of tunicamycin response over DMSO baseline; activation, % at 10 µM; 0.34% of 330,000 active;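 active = at 10 µM dose, activation of 40% or more, normalized to positive control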
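Evaluation: % reporter activation, DMSO baseline versus tunicamycin full activation; System: CHO-CHOP luciferase reporter cell line; Input: 500 cells/well; Incubation: 6 h compound treatment, 37 °C; Measured by: Steady-Glo luciferase luminescence; Dosing: one dose, 10 µM in 0.5% DMSO; Buffer or medium: F12 medium, 10% FBS; Benchmarks: positive tunicamycin 10 µg/mL, negative DMSO alone.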
Dynein inh conf: dynein cargo transport inhibition, confirmation; shares compounds with Dynein cargo inh; 3617.4 GR-EGFP nuclear translocation imaging, dexamethasone-induced; calls only at 20 µM; 69% of 1,000 active;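 active = inhibition of receptor movement into the nucleus at or above a set limit in both runs, with normal cell brightness and cell count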;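 also: dexamethasone at 1 µM final in well for 30 min; nuclear minus cytoplasmic GR-EGFP mean intensity difference in channel 2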
A number is an active result. A selection: hits, their analogues and other compounds. The true share with any hit is near 3.7%.

CCCCCCCOC(=O)C[N+](C)(C)CCOC1CC2CCC1(C)C2(C)C (stereo unspecified) was read as MDM2 E3 inh inactive, Dynein cargo inh -4.6, Beta2AR agonist inactive and Dynein inh conf inactive.
`O=c1/c(=C\c2ccc(O)cc2)sc2nc(-c3ccccc3)c(-c3ccccc3)n12` gave Dynein cargo inh inactive, Mdm2 MdmX PPI inactive, Beta2AR agonist inactive, UPR XBP1 act inactive and CHOP UPR activ inactive.
CC(=O)Nc1ccc2c(c1)C(=O)c1cccc(C(=O)O)c1-2 was read as Beta2AR agonist inactive.
`COc1ccc(/C=N/NC(=O)c2[nH]c3ccc(Cl)cc3c2-c2ccccc2)c(C(=O)O)c1OC` gave Mdm2 MdmX PPI inactive, Beta2AR agonist inactive, UPR XBP1 act inactive and CHOP UPR activ inactive.
Screening COc1ccc(N(C(=O)CCl)C(C(=O)NCCc2ccccc2)c2cccs2)cc1Cl (stereo unspecified) returned Dynein cargo inh -4.8, Beta2AR agonist inactive and Dynein inh conf active.
`COc1ccc(C(C(=O)NC2CCCCC2)N(C(=O)CCl)c2cccc(Cl)c2)cc1` (stereo unspecified) gave MDM2 E3 inh inactive, Dynein cargo inh -3.9, Beta2AR agonist 42 and Dynein inh conf active.
For C[C@H](CO)N1C[C@H](C)[C@@H](CN(C)S(=O)(=O)c2ccc(F)cc2)Oc2ccc(NS(=O)(=O)c3ccc(F)cc3)cc2C1=O the results were Mdm2 MdmX PPI inactive, Beta2AR agonist inactive, UPR XBP1 act inactive and CHOP UPR activ inactive.
CC[C@H](C)/C=C(C)/C=C/C(=O)Cc1cc(O)c(C)c(O)c1C=O was read as MDM2 E3 inh inactive, Dynein cargo inh -3.8, Mdm2 MdmX PPI inactive, Beta2AR agonist inactive, UPR XBP1 act inactive, CHOP UPR activ inactive and Dynein inh conf active.
Screening O=C(Nc1ccccc1)c1nnsc1S(=O)c1ccc(Cl)cc1 (stereo unspecified) returned MDM2 E3 inh inactive, Dynein cargo inh -3.5, Mdm2 MdmX PPI inactive, Beta2AR agonist inactive, UPR XBP1 act inactive, CHOP UPR activ inactive and Dynein inh conf active.
`CC(=O)N1CCN(C(=O)CCc2nc3ccccc3c(=O)[nH]2)CC1` gave Dynein cargo inh inactive, Mdm2 MdmX PPI inactive, Beta2AR agonist inactive, UPR XBP1 act inactive and CHOP UPR activ inactive.
`COc1ccc(C(=O)c2sc3nc(C)cc(-c4cccs4)c3c2N)cc1OC` gave MDM2 E3 inh inactive, Dynein cargo inh inactive, Beta2AR agonist inactive and Dynein inh conf inactive.
Screening CN1/C(=C/c2cccc[n+]2CCO)Sc2ccccc21 returned Mdm2 MdmX PPI inactive, Beta2AR agonist inactive, UPR XBP1 act inactive and CHOP UPR activ inactive.
For COc1ccc(NC(=O)CC2Sc3ncnn3C2=O)cc1 (stereo unspecified) the results were MDM2 E3 inh inactive, Dynein cargo inh -4, Mdm2 MdmX PPI inactive, Beta2AR agonist inactive, UPR XBP1 act inactive, CHOP UPR activ inactive and Dynein inh conf inactive.
Screening COc1cccc(-n2c(N)c(C(=O)Nc3c(C)n(C)n(-c4ccccc4)c3=O)c3nc4ccccc4nc32)c1 returned MDM2 E3 inh inactive, Dynein cargo inh inactive, Mdm2 MdmX PPI inactive, Beta2AR agonist 66, UPR XBP1 act inactive and CHOP UPR activ inactive.
For CC1CCc2cc(F)ccc2N1C(=O)CCl (stereo unspecified) the results were MDM2 E3 inh inactive, Dynein cargo inh -5.4, Beta2AR agonist inactive and Dynein inh conf active.
O=S(=O)(NCCc1ccccc1)c1ccc(Br)cc1 was read as Mdm2 MdmX PPI inactive, Beta2AR agonist inactive, UPR XBP1 act inactive and CHOP UPR activ inactive.
Screening COc1ccc(C(=O)C(CN2CCOCC2)c2ccccc2)cc1F (stereo unspecified) returned MDM2 E3 inh inactive, Dynein cargo inh -4, Beta2AR agonist inactive and Dynein inh conf active.
For O=C(Cn1sc2ccccc2c1=O)NC12CC3CC(CC(C3)C1)C2 the results were MDM2 E3 inh inactive, Dynein cargo inh -5.1, Mdm2 MdmX PPI inactive, Beta2AR agonist inactive, UPR XBP1 act inactive, CHOP UPR activ inactive and Dynein inh conf inactive.
`Cc1cc(Sc2nc(N)ncc2[N+](=O)[O-])ncn1` gave MDM2 E3 inh inactive, Dynein cargo inh -5, Mdm2 MdmX PPI inactive, Beta2AR agonist inactive, UPR XBP1 act inactive, CHOP UPR activ inactive and Dynein inh conf active.
For Cc1onc(-c2ccccc2)c1-c1nc2cc(Cl)ccc2c(=O)o1 the results were MDM2 E3 inh inactive, Dynein cargo inh -3.8, Mdm2 MdmX PPI inactive, Beta2AR agonist inactive, UPR XBP1 act inactive, CHOP UPR activ inactive and Dynein inh conf active.
Screening Cc1ccccc1Cn1c(=O)n(CCCC(=O)NCc2ccco2)c(=O)c2sccc21 returned MDM2 E3 inh inactive, Dynein cargo inh inactive, Mdm2 MdmX PPI inactive, Beta2AR agonist inactive, UPR XBP1 act inactive and CHOP UPR activ inactive.
c1ccc(Nc2nc(N3CCNCC3)nc(N3CCOCC3)n2)cc1 was read as MDM2 E3 inh inactive, Dynein cargo inh inactive, Mdm2 MdmX PPI inactive, Beta2AR agonist inactive, UPR XBP1 act inactive and CHOP UPR activ inactive.
For CCN(C(=O)CSc1nc2ccccc2n1C)C1CCS(=O)(=O)C1 (stereo unspecified) the results were Mdm2 MdmX PPI inactive, Beta2AR agonist inactive, UPR XBP1 act inactive and CHOP UPR activ inactive.
`CN(Cc1ccc(Cl)cc1)C(=O)CCl` gave MDM2 E3 inh inactive, Dynein cargo inh -6.2, Mdm2 MdmX PPI inactive, Beta2AR agonist inactive, UPR XBP1 act inactive, CHOP UPR activ inactive and Dynein inh conf active.
Cc1cc(C)n(C(C[N+](=O)[O-])c2ccc(Cl)cc2)n1 (stereo unspecified) was read as MDM2 E3 inh inactive, Dynein cargo inh -5.6, Mdm2 MdmX PPI inactive, Beta2AR agonist inactive, UPR XBP1 act inactive, CHOP UPR activ inactive and Dynein inh conf inactive.
For Cc1ccc2nc(/C(C#N)=C/c3ccccc3C(=O)O)[nH]c2c1 the results were Mdm2 MdmX PPI inactive, Beta2AR agonist inactive, UPR XBP1 act inactive and CHOP UPR activ inactive.
Screening COc1ccc(S(=O)(=O)N2c3ccccc3OCC2CC(=O)O)cc1 (stereo unspecified) returned Mdm2 MdmX PPI inactive, Beta2AR agonist inactive, UPR XBP1 act inactive and CHOP UPR activ inactive.
Cc1nn(-c2ccccc2)c(Cl)c1CN(C(=O)CCl)c1ccc(Cl)cc1 was read as MDM2 E3 inh inactive, Dynein cargo inh -3.9, Beta2AR agonist inactive and Dynein inh conf active.
`Cc1nc(NC(=O)CCN2C(=O)C3CC=CCC3C2=O)sc1C` (stereo unspecified) gave Mdm2 MdmX PPI inactive, Beta2AR agonist inactive, UPR XBP1 act inactive and CHOP UPR activ inactive.
